Assay results reported in ChEMBL document CHEMBL1138995, “Triaminotriazine DNA helicase inhibitors with antibacterial activity” (Bioorg Med Chem Lett, 2006).
In brackets after ≈: the same amount, converted by molar mass. Activity calls are given as the source filed them. No cut-off for these calls is given here.

Tests used:
[1] = tested on: Staphylococcus aureus; assay: Antibacterial activity against Staphylococcus aureus RN4220; type: functional
Procedure, shortened: (§1)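 MIC by broth dilution following NCCLS standard M7-A4 for aerobically growing bacteria, reported in µg/mL. Strains were S. aureus RN4220, tolC-deficient hypersusceptible E. coli LBB925, and permeability-barrier-deficient P. aeruginosa Z61.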

[2] = tested on: Escherichia coli; assay: Antibacterial activity against tolC deficient Escherichia coli LBB925; type: functional; procedure, shortened: as §1
[3] = tested on: HeLa; assay: Cytotoxicity against HeLa cells by MTS assay at 12.5 uM measured as percentage survival; type: functional, Homo sapiens
Procedure, shortened: (§2)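 HeLa cells were exposed to the compound at three concentrations (12.5, 25 and 50 µM). Viability was read by MTS assay and expressed as % survival.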

[4] = tested on: HeLa; assay: Cytotoxicity against HeLa cells by MTS assay at 25 uM measured as percentage survival; type: functional, Homo sapiens; procedure, shortened: as §2
[5] = tested on: Pseudomonas aeruginosa; assay: Antibacterial activity against permeability barrier deficient Pseudomonas aeruginosa Z61; type: functional; procedure, shortened: as §1
[6] = tested on: Staphylococcus aureus; assay: Antibacterial activity against Staphylococcus aureus infected in mouse at 0.2 mL; type: functional, organism-based
[7] = molecular target: T1, Replicative DNA helicase (Pseudomonas aeruginosa (strain ATCC 15692 / PAO1 / 1C / PRS 101 / LMG12228), UniProt Q9HUN3); assay: Inhibition of Pseudomonas aeruginosa DnaB helicase
T1 sequence (Q9HUN3 whole entry): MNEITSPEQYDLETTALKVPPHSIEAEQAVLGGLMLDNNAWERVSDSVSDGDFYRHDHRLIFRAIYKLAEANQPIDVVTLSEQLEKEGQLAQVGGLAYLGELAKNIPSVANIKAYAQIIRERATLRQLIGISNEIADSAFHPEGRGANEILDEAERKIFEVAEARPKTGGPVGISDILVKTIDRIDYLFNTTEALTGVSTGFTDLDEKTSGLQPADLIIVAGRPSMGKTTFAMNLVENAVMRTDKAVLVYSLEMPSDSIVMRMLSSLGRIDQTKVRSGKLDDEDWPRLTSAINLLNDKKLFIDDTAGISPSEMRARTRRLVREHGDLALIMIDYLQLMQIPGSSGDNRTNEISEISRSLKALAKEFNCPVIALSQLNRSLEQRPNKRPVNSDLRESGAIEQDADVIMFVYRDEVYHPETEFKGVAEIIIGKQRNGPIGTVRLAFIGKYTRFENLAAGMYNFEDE

[8] = tested on: HeLa; assay: Cytotoxicity against HeLa cells by MTS assay at 50 uM measured as percentage survival; type: functional, Homo sapiens; procedure, shortened: as §2

SMILES | MIC [1] | MIC [2] | Activity [3] | Activity [4] | MIC [5] | Activity [6] | IC50 [7] | Activity [8]
Clc1ccc(Nc2nc(NCCN3CCOCC3)nc(Nc3ccc(Cl)cc3)n2)cc1 | 4 µg/mL (≈ 8.69 µM) | > 128 µg/mL | 103% | 90% | > 128 µg/mL | inactive | 20 µM | 6%
Fc1ccc(Nc2nc(NCCN3CCOCC3)nc(Nc3ccc(F)cc3)n2)cc1 |  |  |  |  |  |  | > 100 µM | 
O=[N+]([O-])c1ccc(Nc2nc(NCCN3CCOCC3)nc(Nc3ccc(Cl)cc3)n2)cc1 | 4 µg/mL (≈ 8.49 µM) | > 128 µg/mL | 78% | 19% | > 128 µg/mL | inactive | 5 µM | 10%
Fc1ccc(Nc2nc(Nc3ccc(F)c(F)c3)nc(N3CCN(Cc4ccccc4)CC3)n2)cc1F | > 128 µg/mL | > 128 µg/mL | 96% | 99% | > 128 µg/mL |  | 6 µM | 97%
Clc1cccc(Nc2nc(Nc3cccc(Cl)c3)nc(Nc3cccc(Cl)c3)n2)c1 | > 128 µg/mL | > 128 µg/mL | 74% | 83% | > 128 µg/mL |  | 31 µM | 64%
OCCN1CCN(c2nc(Nc3ccc(F)c(F)c3)nc(Nc3ccc(F)c(F)c3)n2)CC1 | 16 µg/mL (≈ 34.5 µM) | 16 µg/mL (≈ 34.5 µM) | 80% | 91% | > 128 µg/mL |  | 18 µM | 47%
CN1CCN(c2nc(Nc3ccc(F)cc3)nc(Nc3ccc(F)cc3)n2)CC1 | 32 µg/mL (≈ 80.5 µM) | 16 µg/mL (≈ 40.3 µM) | 100% | 64% | > 128 µg/mL |  | 22 µM | 11%
CC(=O)c1ccc(Nc2nc(Nc3ccc(Br)cc3)nc(Nc3ccc(Br)cc3)n2)cc1 | > 64 µg/mL | > 64 µg/mL |  |  | > 64 µg/mL |  | 6 µM | 
Fc1ccc(Nc2nc(NCCN3CCOCC3)nc(Nc3ccc(F)c(F)c3)n2)cc1F | 16 µg/mL (≈ 34.5 µM) | 16 µg/mL (≈ 34.5 µM) | 101% | 91% | > 128 µg/mL |  | 19 µM | 47%
CC(C)CN1CCN(c2nc(Nc3ccc(F)c(F)c3)nc(Nc3ccc(F)c(F)c3)n2)CC1 | 4 µg/mL (≈ 8.41 µM) | > 128 µg/mL | 99% | 99% | > 128 µg/mL |  | 5 µM | 86%
COc1ccc(Nc2nc(NCCN3CCOCC3)nc(Nc3ccc(OC)cc3)n2)cc1 |  |  |  |  |  |  | > 100 µM | 
OCCN1CCN(c2nc(Nc3ccc(F)cc3)nc(Nc3ccc(F)cc3)n2)CC1 | 64 µg/mL (≈ 150 µM) | 32 µg/mL (≈ 74.9 µM) | 101% | 104% | > 128 µg/mL |  | 23 µM | 51%
Fc1ccc(Nc2nc(Nc3ccc(F)c(F)c3)nc(N3CCN(CCOc4ccccc4)CC3)n2)cc1F | > 128 µg/mL | > 128 µg/mL | 97% | 100% | > 128 µg/mL |  | 5 µM | 99%
Clc1ccc(Nc2nc(NCCN3CCOCC3)nc(Nc3ccccc3)n2)cc1 | 64 µg/mL (≈ 150 µM) | 16 µg/mL (≈ 37.6 µM) | 98% | 74% | > 128 µg/mL |  | 65 µM | 14%
c1ccc(Nc2nc(NCCN3CCOCC3)nc(Nc3ccccc3)n2)cc1 |  |  |  |  |  |  | > 100 µM | 
